In ChEMBL document CHEMBL1811902, “Thermodynamic and biological evaluation of a thrombin binding aptamer modified with several unlocked nucleic acid (UNA) monomers and a 2'-C-piperazino-UNA monomer” (Bioorg Med Chem, 2011):

Key:
[1] = Thermodynamic stability in pH 7.0 buffer containing 100 mM Kcl, 10 mM sodium cacodylate; format: physicochemical
How it was run: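 UV melting at 295 nm over 5–95 °C at 0.2 °C/min. Samples annealed 5 min at 80 °C, then slowly cooled. Nine strand concentrations spanning 10^-5–10^-6 M, set from absorbance above 80 °C. Heating and cooling profiles recorded. Thermodynamic parameters from non-linear fitting of melting curves with a unimolecular transition model.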

[2] = test system: Plasma; assay: Anticoagulant activity in human plasma assessed as time required for clot formation at 0.33 mM at 37 degC; format: functional
How it was run: (§1)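 Pooled citrate plasma from four healthy donors. Thrombin reagent pre-incubated with aptamer at 0.33 mM for 5 min, then mixed with an equal volume of plasma. Clotting time (thrombin time, seconds) read at 37 °C on an automated coagulation analyser. Antithrombin effect taken as the extra clotting time over a water-added reference.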

[3] = biological target: Prothrombin (Homo sapiens, UniProt P00734); assay: Binding affinity to thrombin at 37 degC by isothermal titration calorimetry
How it was run: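 ITC at 37 °C. One 0.2 µL pre-injection, discarded, then 19 × 2 µL injections. Heat of dilution from aptamer-into-buffer injections subtracted.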

[4] = test system: Plasma; assay: Anticoagulant activity in human plasma assessed as time required for clot formation in presence of compound minus time required for clot formation in absence of compound at 0.33 mM at 37 degC; format: functional; how it was run: as §1

Tm [1]	Kd [3]	Compound	Time [2]	Time [4]
47.4 °C		Cc1cn([C@H]2C[C@H](OP(N)(=O)OC[C@@H]3C[C@@H](OP(N)(=O)OC[C@H]4O[C@@H](n5cnc6c(=O)[nH]c(N)nc65)C[C@@H]4OP(N)(=O)OC[C@H]4O[C@@H](n5cc(C)c(=O)[nH]c5=O)C[C@@H]4OP(N)(=O)OC[C@H]4O[C@@H](n5cnc6c(=O)[nH]c(N)nc65)C[C@@H]4OP(N)(=O)OC[C@H]4O[C@@H](n5cc(C)c(=O)[nH]c5=O)C[C@@H]4OP(N)(=O)OC[C@H]4O[C@@H](n5cnc6c(=O)[nH]c(N)nc65)C[C@@H]4OP(N)(=O)OC[C@H]4O[C@@H](n5cnc6c(=O)[nH]c(N)nc65)C[C@@H]4OP(N)(=O)OC[C@H](COP(N)(=O)OC[C@H]4O[C@@H](n5cc(C)c(=O)[nH]c5=O)C[C@@H]4OP(N)(=O)OC[C@H]4O[C@@H](n5cnc6c(=O)[nH]c(N)nc65)C[C@@H]4OP(N)(=O)OC[C@H]4O[C@@H](n5cnc6c(=O)[nH]c(N)nc65)C[C@@H]4O)O[C@H](CO)n4ccc(=O)[nH]c4=O)[C@H](n4cnc5c(=O)[nH]c(N)nc54)O3)[C@@H](COP(N)(=O)OC[C@@H](COP(N)(=O)O[C@H]3C[C@H](n4cnc5c(=O)[nH]c(N)nc54)O[C@@H]3COP(N)(=O)O[C@H]3C[C@H](n4cnc5c(=O)[nH]c(N)nc54)O[C@@H]3COC(=O)CCCC[C@@H]3SC[C@@H]4NC(=O)N[C@@H]43)O[C@H](CO)n3ccc(=O)[nH]c3=O)O2)c(=O)[nH]c1=O (stereo partly drawn)	19.4 s	0.4 s
29.7 °C		Cc1cn([C@H]2C[C@H](OP(N)(=O)OC[C@@H]3C[C@@H](OP(N)(=O)OC[C@H]4O[C@@H](n5cnc6c(=O)[nH]c(N)nc65)C[C@@H]4OP(N)(=O)OC[C@H]4O[C@@H](n5ccc(=O)[nH]c5=O)[C@H](O)[C@@H]4OP(N)(=O)OC[C@H]4O[C@@H](n5cnc6c(=O)[nH]c(N)nc65)[C@H](O)[C@@H]4OP(N)(=O)OC[C@H]4O[C@@H](n5ccc(=O)[nH]c5=O)[C@H](O)[C@@H]4OP(N)(=O)OC[C@H]4O[C@@H](n5cnc6c(=O)[nH]c(N)nc65)C[C@@H]4OP(N)(=O)OC[C@H]4O[C@@H](n5cnc6c(=O)[nH]c(N)nc65)C[C@@H]4OP(N)(=O)OC[C@H]4O[C@@H](n5ccc(=O)[nH]c5=O)[C@H](O)[C@@H]4OP(N)(=O)OC[C@H]4O[C@@H](n5cc(C)c(=O)[nH]c5=O)C[C@@H]4OP(N)(=O)OC[C@H]4O[C@@H](n5cnc6c(=O)[nH]c(N)nc65)C[C@@H]4OP(N)(=O)OC[C@H]4O[C@@H](n5cnc6c(=O)[nH]c(N)nc65)C[C@@H]4O)[C@H](n4cnc5c(=O)[nH]c(N)nc54)O3)[C@@H](COP(N)(=O)O[C@H]3[C@@H](O)[C@H](n4ccc(=O)[nH]c4=O)O[C@@H]3COP(N)(=O)O[C@H]3C[C@H](n4cnc5c(=O)[nH]c(N)nc54)O[C@@H]3COP(N)(=O)O[C@H]3C[C@H](n4cnc5c(=O)[nH]c(N)nc54)O[C@@H]3COC(=O)CCCC[C@@H]3SC[C@@H]4NC(=O)N[C@@H]43)O2)c(=O)[nH]c1=O (stereo partly drawn)	19 s	0 s
	37 nM	Cc1cn([C@H]2C[C@H](OP(N)(=O)OC[C@@H]3C[C@@H](OP(N)(=O)OC[C@H]4O[C@@H](n5cnc6c(=O)[nH]c(N)nc65)C[C@@H]4OP(N)(=O)OC[C@H]4O[C@@H](n5ccc(=O)[nH]c5=O)[C@H](O)[C@@H]4OP(N)(=O)OC[C@H]4O[C@@H](n5cnc6c(=O)[nH]c(N)nc65)C[C@@H]4OP(N)(=O)OC[C@H]4O[C@@H](n5cc(C)c(=O)[nH]c5=O)C[C@@H]4OP(N)(=O)OC[C@H]4O[C@@H](n5cnc6c(=O)[nH]c(N)nc65)C[C@@H]4OP(N)(=O)OC[C@H]4O[C@@H](n5cnc6c(=O)[nH]c(N)nc65)C[C@@H]4OP(N)(=O)OC[C@H]4O[C@@H](n5cc(C)c(=O)[nH]c5=O)C[C@@H]4OP(N)(=O)OC[C@H]4O[C@@H](n5cc(C)c(=O)[nH]c5=O)C[C@@H]4OP(N)(=O)OC[C@H]4O[C@@H](n5cnc6c(=O)[nH]c(N)nc65)C[C@@H]4OP(N)(=O)OC[C@H]4O[C@@H](n5cnc6c(=O)[nH]c(N)nc65)C[C@@H]4O)[C@H](n4cnc5c(=O)[nH]c(N)nc54)O3)[C@@H](COP(N)(=O)O[C@H]3C[C@H](n4cc(C)c(=O)[nH]c4=O)O[C@@H]3COP(N)(=O)O[C@H]3C[C@H](n4cnc5c(=O)[nH]c(N)nc54)O[C@@H]3COP(N)(=O)O[C@H]3C[C@H](n4cnc5c(=O)[nH]c(N)nc54)O[C@@H]3CO)O2)c(=O)[nH]c1=O (stereo partly drawn)		

Further lines, the compound ahead of its results:

Compound	Tm [1]	Kd [3]	Time [2]	Time [4]
Cc1cn([C@H]2C[C@H](OP(N)(=O)OC[C@H]3O[C@@H](n4cnc5c(=O)[nH]c(N)nc54)C[C@@H]3OP(N)(=O)OC[C@H]3O[C@@H](n4cnc5c(=O)[nH]c(N)nc54)C[C@@H]3O)[C@@H](COP(N)(=O)O[C@H]3C[C@H](n4cc(C)c(=O)[nH]c4=O)O[C@@H]3COP(N)(=O)O[C@H]3C[C@H](n4cnc5c(=O)[nH]c(N)nc54)O[C@@H]3COP(N)(=O)O[C@H]3C[C@H](n4cnc5c(=O)[nH]c(N)nc54)O[C@@H]3COP(N)(=O)O[C@H]3C[C@H](n4cc(C)c(=O)[nH]c4=O)O[C@@H]3COP(N)(=O)O[C@H]3C[C@H](n4cnc5c(=O)[nH]c(N)nc54)O[C@@H]3COP(N)(=O)OC[C@@H](COP(N)(=O)O[C@H]3C[C@H](n4cnc5c(=O)[nH]c(N)nc54)O[C@@H]3COP(N)(=O)O[C@@H]3C[C@@H](COP(N)(=O)O[C@H]4C[C@H](n5cc(C)c(=O)[nH]c5=O)O[C@@H]4COP(N)(=O)O[C@H]4C[C@H](n5c(C)cc(=O)[nH]c5=O)O[C@@H]4COP(N)(=O)O[C@H]4C[C@H](n5cnc6c(=O)[nH]c(N)nc65)O[C@@H]4COP(N)(=O)O[C@H]4C[C@H](n5cnc6c(=O)[nH]c(N)nc65)O[C@@H]4COC(=O)CCCC[C@@H]4SC[C@@H]5NC(=O)N[C@@H]54)O[C@H]3n3cnc4c(=O)[nH]c(N)nc43)O[C@H](CN3CCNCC3)n3ccc(=O)[nH]c3=O)O2)c(=O)[nH]c1=O (stereo partly drawn)	45.2 °C	52.6 nM	31.2 s	12.2 s
Cc1cn([C@H]2C[C@H](OP(N)(=O)OC[C@H]3O[C@@H](n4cnc5c(=O)[nH]c(N)nc54)C[C@@H]3OP(N)(=O)OC[C@H]3O[C@@H](n4cnc5c(=O)[nH]c(N)nc54)C[C@@H]3O)[C@@H](COP(N)(=O)O[C@H]3C[C@H](n4cc(C)c(=O)[nH]c4=O)O[C@@H]3COP(N)(=O)O[C@H]3C[C@H](n4cnc5c(=O)[nH]c(N)nc54)O[C@@H]3COP(N)(=O)O[C@H]3C[C@H](n4cnc5c(=O)[nH]c(N)nc54)O[C@@H]3COP(N)(=O)OC[C@@H](COP(N)(=O)OC[C@@H](COP(N)(=O)OC[C@@H](COP(N)(=O)O[C@H]3C[C@H](n4cnc5c(=O)[nH]c(N)nc54)O[C@@H]3COP(N)(=O)O[C@@H]3C[C@@H](COP(N)(=O)O[C@H]4C[C@H](n5cc(C)c(=O)[nH]c5=O)O[C@@H]4COP(N)(=O)O[C@H]4C[C@H](n5c(C)cc(=O)[nH]c5=O)O[C@@H]4COP(N)(=O)O[C@H]4C[C@H](n5cnc6c(=O)[nH]c(N)nc65)O[C@@H]4COP(N)(=O)O[C@H]4C[C@H](n5cnc6c(=O)[nH]c(N)nc65)O[C@@H]4COC(=O)CCCC[C@@H]4SC[C@@H]5NC(=O)N[C@@H]54)O[C@H]3n3cnc4c(=O)[nH]c(N)nc43)O[C@H](CO)n3ccc(=O)[nH]c3=O)O[C@H](CO)n3cnc4c(=O)[nH]c(N)nc43)O[C@H](CO)n3ccc(=O)[nH]c3=O)O2)c(=O)[nH]c1=O (stereo partly drawn)	27 °C	1500 nM	20.5 s	1.5 s
Cc1cn([C@H]2C[C@H](OP(N)(=O)OC[C@@H]3C[C@@H](OP(N)(=O)OC[C@H]4O[C@@H](n5cnc6c(=O)[nH]c(N)nc65)C[C@@H]4OP(N)(=O)OC[C@H](COP(N)(=O)OC[C@H]4O[C@@H](n5cnc6c(=O)[nH]c(N)nc65)C[C@@H]4OP(N)(=O)OC[C@H]4O[C@@H](n5cc(C)c(=O)[nH]c5=O)C[C@@H]4OP(N)(=O)OC[C@H]4O[C@@H](n5cnc6c(=O)[nH]c(N)nc65)C[C@@H]4OP(N)(=O)OC[C@H]4O[C@@H](n5cnc6c(=O)[nH]c(N)nc65)C[C@@H]4OP(N)(=O)OC[C@H](COP(N)(=O)OC[C@H]4O[C@@H](n5cc(C)c(=O)[nH]c5=O)C[C@@H]4OP(N)(=O)OC[C@H]4O[C@@H](n5cnc6c(=O)[nH]c(N)nc65)C[C@@H]4OP(N)(=O)OC[C@H]4O[C@@H](n5cnc6c(=O)[nH]c(N)nc65)C[C@@H]4O)O[C@H](CO)n4ccc(=O)[nH]c4=O)O[C@H](CO)n4ccc(=O)[nH]c4=O)[C@H](n4cnc5c(=O)[nH]c(N)nc54)O3)[C@@H](COP(N)(=O)OC[C@@H](COP(N)(=O)O[C@H]3C[C@H](n4cnc5c(=O)[nH]c(N)nc54)O[C@@H]3COP(N)(=O)O[C@H]3C[C@H](n4cnc5c(=O)[nH]c(N)nc54)O[C@@H]3COC(=O)CCCC[C@@H]3SC[C@@H]4NC(=O)N[C@@H]43)O[C@H](CO)n3ccc(=O)[nH]c3=O)O2)c(=O)[nH]c1=O (stereo partly drawn)	51 °C		19.5 s	0.5 s
